Test results published in ChEMBL document CHEMBL4808161, “Structure-Activity Relationship Study of Amidobenzimidazole Analogues Leading to Potent and Systemically Administrable Stimulator of Interferon Gene (STING) Agonists” (J Med Chem, 2021).

Legend:
[1] = target: T1, Stimulator of interferon genes protein (Homo sapiens, UniProt Q86WV6); assay: Activation of human STING (139 to 379 residues) expressed in THP1-Blue ISG cells at 10 uM incubated for 24 hrs by quanti-blue SEAP reporter gene assay relative to control; format: cell-based; conditions: filed as activator
T1 sequence (Q86WV6 whole entry, the tested form may be a part): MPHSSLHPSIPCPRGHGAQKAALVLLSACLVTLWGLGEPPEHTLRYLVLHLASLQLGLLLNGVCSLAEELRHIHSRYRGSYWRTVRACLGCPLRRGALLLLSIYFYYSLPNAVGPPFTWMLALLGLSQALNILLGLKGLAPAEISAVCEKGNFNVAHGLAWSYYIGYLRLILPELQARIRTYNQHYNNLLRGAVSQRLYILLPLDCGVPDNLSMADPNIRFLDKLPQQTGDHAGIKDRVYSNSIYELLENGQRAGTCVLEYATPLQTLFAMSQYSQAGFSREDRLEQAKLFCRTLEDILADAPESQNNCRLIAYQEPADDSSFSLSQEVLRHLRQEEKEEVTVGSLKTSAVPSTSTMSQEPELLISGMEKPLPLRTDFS
In short: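 THP1-Blue-ISG cells (1 × 10⁵/well) treated for 24 h; single-concentration screen at 10 μM. SEAP ISG reporter in 20 μL supernatant read with QUANTI-Blue at 650 nm. Activation given as fold over control, averaging at least two experiments.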

[2] = target: T2, Stimulator of interferon genes protein (Mus musculus) (UniProt Q3TBT3); assay: Activation of mouse STING expressed in RAW-Lucia ISG cells at 50 uM incubated for 24 hrs by quanti-blue SEAP reporter gene assay relative to control; format: cell-based; conditions: filed as activator
T2 sequence (whole entry): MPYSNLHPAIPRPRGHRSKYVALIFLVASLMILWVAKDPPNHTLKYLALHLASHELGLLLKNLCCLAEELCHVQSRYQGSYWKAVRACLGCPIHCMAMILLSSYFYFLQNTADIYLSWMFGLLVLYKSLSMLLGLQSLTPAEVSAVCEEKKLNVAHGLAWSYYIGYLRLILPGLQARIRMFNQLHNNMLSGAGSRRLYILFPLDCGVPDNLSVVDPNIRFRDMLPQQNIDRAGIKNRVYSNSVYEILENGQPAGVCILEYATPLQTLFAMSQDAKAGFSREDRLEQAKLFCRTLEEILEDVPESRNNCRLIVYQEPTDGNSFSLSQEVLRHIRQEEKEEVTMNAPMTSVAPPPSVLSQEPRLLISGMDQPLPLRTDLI

[3] = target: T1, Stimulator of interferon genes protein; assay: Activation of human STING expressed in THP1-Dual cells incubated for 24 hrs by secreted luciferase reporter gene assay
[4] = target: T3, Stimulator of interferon genes protein (Mus musculus, UniProt Q3TBT3); assay: Activation of mouse STING expressed in RAW-Lucia ISG cells incubated for 24 hrs by secreted luciferase reporter gene assay
T3 sequence (Q3TBT3 whole entry): T2 sequence (whole entry)

[5] = target: T2, Stimulator of interferon genes protein (Mus musculus); assay: Activation of mouse STING expressed in RAW-Lucia ISG cells at 50 uM incubated for 24 hrs by QUANTI-Luc luciferase reporter gene assay relative to control; conditions: filed as activator
[6] = Half life in rat at 1 mg/kg, iv; format: ADME, organism-based; conditions: in vivo
[7] = AUClast in rat at 1 mg/kg, iv; format: ADME, organism-based; parameters: time 0 - last, route intravenous, dose 1 mg/kg; conditions: in vivo
[8] = Observed AUCinfinity in rat at 1 mg/kg, iv; format: ADME, organism-based; parameters: time infinity, route intravenous, dose 1 mg/kg; conditions: in vivo
[9] = Observed clearance in rat at 1 mg/kg, iv; format: ADME, organism-based; conditions: in vivo
[10] = Observed MRT infinity in rat at 1 mg/kg, iv; format: ADME, organism-based; conditions: in vivo
[11] = Observed volume of distribution at steady state in rat at 1 mg/kg, iv; format: ADME, organism-based; conditions: in vivo, read-out: Vdss
[12] = target: Voltage-gated inwardly rectifying potassium channel KCNH2 (Homo sapiens, UniProt Q12809); assay: Inhibition of human ERG
Chain of Voltage-gated inwardly rectifying potassium channel KCNH2 (Q12809 whole entry): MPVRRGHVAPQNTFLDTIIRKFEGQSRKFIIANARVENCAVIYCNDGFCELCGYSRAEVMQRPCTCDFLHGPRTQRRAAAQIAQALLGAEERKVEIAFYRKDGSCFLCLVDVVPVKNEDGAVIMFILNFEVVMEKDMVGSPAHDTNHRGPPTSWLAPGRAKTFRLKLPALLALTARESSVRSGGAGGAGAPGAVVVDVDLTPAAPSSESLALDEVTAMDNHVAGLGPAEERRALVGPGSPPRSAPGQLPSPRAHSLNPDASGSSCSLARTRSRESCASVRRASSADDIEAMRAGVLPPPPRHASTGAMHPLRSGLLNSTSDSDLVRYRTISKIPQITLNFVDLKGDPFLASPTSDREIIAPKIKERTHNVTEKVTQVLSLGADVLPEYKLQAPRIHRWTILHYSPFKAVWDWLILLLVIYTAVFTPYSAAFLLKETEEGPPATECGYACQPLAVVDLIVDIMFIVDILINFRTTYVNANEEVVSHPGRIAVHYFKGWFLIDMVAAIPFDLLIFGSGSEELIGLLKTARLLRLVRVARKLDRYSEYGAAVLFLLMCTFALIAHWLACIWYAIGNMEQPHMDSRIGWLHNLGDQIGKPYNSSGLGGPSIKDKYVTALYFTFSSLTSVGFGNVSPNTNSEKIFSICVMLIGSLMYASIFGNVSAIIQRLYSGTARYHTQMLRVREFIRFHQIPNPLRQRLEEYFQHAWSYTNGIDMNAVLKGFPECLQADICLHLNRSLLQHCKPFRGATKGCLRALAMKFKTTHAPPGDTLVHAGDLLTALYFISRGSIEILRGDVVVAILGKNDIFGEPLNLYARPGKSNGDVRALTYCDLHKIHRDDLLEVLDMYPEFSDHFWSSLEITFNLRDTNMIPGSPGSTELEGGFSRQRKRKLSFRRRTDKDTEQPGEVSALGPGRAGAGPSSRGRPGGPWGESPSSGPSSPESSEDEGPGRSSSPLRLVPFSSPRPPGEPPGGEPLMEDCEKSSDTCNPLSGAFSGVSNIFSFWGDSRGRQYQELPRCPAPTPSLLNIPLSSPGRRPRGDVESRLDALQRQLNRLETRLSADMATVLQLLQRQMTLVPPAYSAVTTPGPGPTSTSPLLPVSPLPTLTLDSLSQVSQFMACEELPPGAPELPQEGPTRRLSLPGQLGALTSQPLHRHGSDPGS

[13] = Solubility of the compound; format: physicochemical

SMILES	fold change (FC) [1]	fold change (FC) [2]	EC50 [3] [µM]	EC50 [4] [µM]	fold change (FC) [5]	further results
CCn1nc(C)cc1C(=O)/N=c1\[nH]c2cc(C(N)=O)cc(OC)c2n1C/C=C/Cn1c(C(=O)CCC(=O)O)nc2cc(C(N)=O)cc(OCCCN3CCOCC3)c21	0.86	0.93	–	–	–	–
CCn1nc(C)cc1C(=O)/N=c1\[nH]c2cc(C(N)=O)cc(OC)c2n1C/C=C/Cn1/c(=N/C(=O)c2cc(C)nn2CC)[nH]c2cc(-c3ncc[nH]3)cc(OCCCN3CCOCC3)c21	17.3	–	0.79	> 50	1.18	–
COc1cc(C(N)=O)cc2nc(C(=O)CCC(=O)O)n(C/C=C/Cn3c(C(=O)CCC(=O)O)nc4cc(C(N)=O)cc(OCCCN5CCOCC5)c43)c12	9	1.4	–	–	–	–
CCn1nc(C)cc1C(=O)/N=c1\[nH]c2cc(-c3nc(C)n[nH]3)cc(OC)c2n1C/C=C/Cn1/c(=N/C(=O)c2cc(C)nn2CC)[nH]c2cc(C(N)=O)cc(OCCCN3CCOCC3)c21	18.8	–	2.55	> 50	0.92	–
CCn1nc(C)cc1C(=O)/N=c1\[nH]c2cc(C(N)=O)cc(OC)c2n1C/C=C/Cn1c(C(=O)CCC(=O)OC)nc2cc(C(N)=O)cc(OCCCN3CCOCC3)c21	0.83	0.9	–	–	–	–
CCn1nc(C)cc1C(=O)Nc1nc2cc(C(N)=O)cc(OC)c2n1C/C=C/Cn1c(NC(=O)c2cc(C)nn2CC)nc2cc(C(N)=O)cc(OCCCN3CCOCC3)c21 [listing 1 of 2 here]	–	–	–	–	–	half-life [6]: 68.4 min; AUC(0-t) [7]: 657 ng·h/mL; AUC(0-inf) [8]: 666 ng·h/mL; clearance [9]: 26 mL/min/kg; MRT inf [10]: 38 min; Vd [11]: 0.965 L/kg
CCn1nc(C)cc1C(=O)/N=c1\[nH]c2cc(-c3ncc[nH]3)cc(OC)c2n1C/C=C/Cn1/c(=N/C(=O)c2cc(C)nn2CC)[nH]c2cc(C(N)=O)cc(OCCCN3CCOCC3)c21	17.5	–	3.28	> 50	1.42	–
CCn1nc(C)cc1C(=O)/N=c1\[nH]c2cc(-c3ncn[nH]3)cc(OC)c2n1C/C=C/Cn1/c(=N/C(=O)c2cc(C)nn2CC)[nH]c2cc(-c3ncn[nH]3)cc(OCCCN3CCOCC3)c21	4.9	–	–	–	1.18	–
CCn1nc(C)cc1C(=O)Nc1nc2cc(C(N)=O)cc(OC)c2n1C/C=C/Cn1c(NC(=O)c2cc(C)nn2CC)nc2cc(C(N)=O)cc(OCCCN3CCOCC3)c21 [listing 2 of 2 here]	–	–	–	–	–	IC50 [12]: > 40 µM
CCn1nc(C)cc1CCc1nc2cc(C(N)=O)cc(OC)c2n1C/C=C/Cn1c(CCc2cc(C)nn2CC)nc2cc(C(N)=O)cc(OCCCN3CCOCC3)c21	0.95	–	–	–	0.9	–
COC(=O)CCC(=O)c1nc2cc(C(N)=O)cc(OC)c2n1C/C=C/Cn1c(C(=O)CCC(=O)OC)nc2cc(C(N)=O)cc(OCCCN3CCOCC3)c21	6.16	–	29.1	> 50	1.01	–
CCn1nc(C)cc1C(=O)/N=c1\[nH]c2cc(-c3ncn[nH]3)cc(OC)c2n1C/C=C/Cn1/c(=N/C(=O)c2cc(C)nn2CC)[nH]c2cc(C(N)=O)cc(OCCCN3CCOCC3)c21.Cl.Cl.Cl	–	–	–	–	–	solubility [13]: 71.3 mg/mL; IC50 [12]: > 40 µM
CCn1nc(C)cc1C(=O)/N=c1\[nH]c2cc(-c3cn(CCOCCOC)nn3)cc(OC)c2n1C/C=C/Cn1/c(=N/C(=O)c2cc(C)nn2CC)[nH]c2cc(C(N)=O)cc(OCCCN3CCOCC3)c21	17.2	–	–	–	1.16	–
CCn1nc(C)cc1C(=O)/N=c1\[nH]c2cc(-c3ncn[nH]3)cc(OC)c2n1[C@H]1CC[C@@H](n2/c(=N/C(=O)c3cc(C)nn3CC)[nH]c3cc(C(N)=O)cc(OCCCN4CCOCC4)c32)CC1	1.14	0.59	–	–	–	–
CCn1nc(C)cc1C(=O)/N=c1\[nH]c2cc(-c3ncc[nH]3)cc(OC)c2n1C/C=C/Cn1/c(=N/C(=O)c2cc(C)nn2CC)[nH]c2cc(-c3ncc[nH]3)cc(OCCCN3CCOCC3)c21	1.22	–	–	–	1.21	–
CCn1nc(C)cc1C(=O)/N=c1\[nH]c2cc(-c3ncn[nH]3)cc(OC)c2n1C/C=C/Cn1/c(=N/C(=O)c2cc(C)nn2CC)[nH]c2cc(C(N)=O)cc(OCCCO)c21	16.7	–	2.66	> 50	0.96	–
CCn1nc(C)cc1C(=O)/N=c1\[nH]c2cc(-c3ncn[nH]3)cc(OC)c2n1C/C=C/Cn1/c(=N/C(=O)c2cc(C)nn2CC)[nH]c2cc(C(N)=O)c3c(c21)OCCO3	1.58	1.1	–	–	–	–
CCn1nc(C)cc1C(=O)/N=c1\[nH]c2cc(C(N)=O)cc(OC)c2n1C/C=C/Cn1/c(=N/C(=O)c2cc(C)nn2CC)[nH]c2cc(-c3ncn[nH]3)cc(OCCCN3CCOCC3)c21	17	–	0.33	> 50	2.17	–
CCn1nc(C)cc1C(=O)/N=c1\[nH]c2cc(-c3ncn[nH]3)cc(OC)c2n1C/C=C/Cn1/c(=N/C(=O)c2cc(C)nn2CC)[nH]c2cc(C(N)=O)c3ccoc3c21	17	1.14	–	–	–	–
CCn1nc(C)cc1C(=O)/N=c1\[nH]c2cc(C3=NCCO3)cc(OC)c2n1C/C=C/Cn1/c(=N/C(=O)c2cc(C)nn2CC)[nH]c2cc(C(N)=O)cc(OCCCN3CCOCC3)c21	18.3	–	1.54	> 50	0.99	–
CCn1nc(C)cc1/C=C/c1nc2cc(C(N)=O)cc(OC)c2n1C/C=C/Cn1c(/C=C/c2cc(C)nn2CC)nc2cc(C(N)=O)cc(OCCCN3CCOCC3)c21	0.98	–	–	–	0.96	–
CCn1nc(C)cc1C(=O)/N=c1\[nH]c2cc(-c3ncn[nH]3)cc(OC)c2n1CCCCn1/c(=N/C(=O)c2cc(C)nn2CC)[nH]c2cc(C(N)=O)cc(OCCCN3CCOCC3)c21	1.28	1.2	–	–	–	–
CCn1nc(C)cc1C(=O)/N=c1\[nH]c2cc(-c3ncn[nH]3)cc(OC)c2n1[C@H]1CC[C@H](n2/c(=N/C(=O)c3cc(C)nn3CC)[nH]c3cc(C(N)=O)cc(OCCCN4CCOCC4)c32)CC1	3.86	–	> 50	> 50	0.48	–
CCn1nc(C)cc1C(=O)/N=c1\[nH]c2cc(C#N)cc(OC)c2n1C/C=C/Cn1/c(=N/C(=O)c2cc(C)nn2CC)[nH]c2cc(C#N)cc(OCCCN3CCOCC3)c21	7.9	1.16	> 50	> 50	–	–
CCn1nc(C)cc1C(=O)/N=c1\[nH]c2cc(-c3ncn[nH]3)cc(OC)c2n1C/C=C/Cn1/c(=N/C(=O)c2cc(C)nn2CC)[nH]c2cc(C#N)cc(OCCCN3CCOCC3)c21	11.1	–	26	> 50	1.34	–
CCn1nc(C)cc1C(=O)/N=c1\[nH]c2cc(C(N)=O)cc(OC)c2n1C/C=C/Cn1/c(=N/C(=O)c2cc(C)nn2CC)[nH]c2cc(C#N)cc(OCCCN3CCOCC3)c21	13.4	–	1.02	> 50	1.07	–
